≈ marks a conversion by molar mass, not a printed value.
Tested on: not listed separately
Test: Cytotoxicity against human Hep3B cells assessed as cell viability at 50 uM incubated for 48 hrs by MTT assay relative to control
Assay type: cell-based, Hep 3B2
Settings: read-out: Activity
How it was run: (§1)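 Cells kept in DMEM Glutamax with 10% FBS and antibiotic/antimycotic at 37 °C, 5% CO2. Plated at 2x10^3 cells/well 24 h before dosing. Compounds taken from DMSO and diluted in medium, final DMSO ≤1.0%. Exposure 48 h, then MTT added for 4 h at 37 °C. Read as A595 minus A655. Triplicates, at least three independent experiments, mean ± SEM.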

Row | Structure (SMILES) | viability at 48 h, 50 µM [%]
1 | Cc1ccc(CN(C)CCCCN2C(=O)CCc3ccccc32)c(C)c1 | 52

Tested on: not listed separately
Test: Antioxidant activity assessed as H2O2 radical scavenging activity
Assay type: functional
Settings: not given
How it was run: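 Compounds at 0.05, 0.1, 0.2 and 0.4 mg/mL in phosphate buffer pH 7.4. 0.353 mL of 4 mM H2O2 in phosphate buffer added to 2.0 mL of each solution, absorbance read at 239 nm. Percent inhibition calculated from absorbances relative to control. Triplicate, mean ± SEM.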

Row | Structure (SMILES) | IC50 [µg/mL]
2 | Cc1ccc(CN(C)CCCCN2C(=O)CCc3ccccc32)c(C)c1 | 29.16 (≈ 83.2 µM)

Tested on: not listed separately
Test: Cytotoxicity against human HeLa cells assessed as cell viability at 10 uM incubated for 48 hrs by MTT assay relative to control
Assay type: cell-based
Settings: read-out: Activity
How it was run: as §1

Row | Structure (SMILES) | viability at 48 h, 10 µM [%]
3 | Cc1ccc(CN(C)CCCCN2C(=O)CCc3ccccc32)c(C)c1 | 79

Tested on: not listed separately
Test: Cytotoxicity against human Hep3B cells assessed as cell viability at 10 uM incubated for 48 hrs by MTT assay relative to control
Assay type: cell-based, Hep 3B2
Settings: read-out: Activity
How it was run: as §1

Row | Structure (SMILES) | viability at 48 h, 10 µM [%]
4 | Cc1ccc(CN(C)CCCCN2C(=O)CCc3ccccc32)c(C)c1 | 77

Tested on: not listed separately
Test: Cytotoxicity against human SH-SY5Y cells assessed as cell viability at 25 uM incubated for 48 hrs by MTT assay (reference value: 100 +/- 12.00%)
Assay type: cell-based
Settings: read-out: Activity
How it was run: as §1

Row | Structure (SMILES) | viability at 48 h, 25 µM [%]
5 | Cc1ccc(CN(C)CCCCN2C(=O)CCc3ccccc32)c(C)c1 | 79 to 95

Tested on: not listed separately
Test: Cytotoxicity against human HeLa cells assessed as cell viability at 25 uM incubated for 48 hrs by MTT assay relative to control
Assay type: cell-based
Settings: read-out: Activity
How it was run: as §1

Row | Structure (SMILES) | viability at 48 h, 25 µM [%]
6 | Cc1ccc(CN(C)CCCCN2C(=O)CCc3ccccc32)c(C)c1 | 59

Tested on: not listed separately
Test: Cytotoxicity against human SH-SY5Y cells assessed as cell viability at 10 uM incubated for 48 hrs by MTT assay (reference value: 100 +/- 12.00%)
Assay type: cell-based
Settings: read-out: Activity
How it was run: as §1

Row | Structure (SMILES) | viability at 48 h, 10 µM [%]
7 | Cc1ccc(CN(C)CCCCN2C(=O)CCc3ccccc32)c(C)c1 | 92

Tested on: not listed separately
Test: Antioxidant activity assessed as ABTS radical scavenging activity incubated for 40 mins
Assay type: functional
Settings: not given
How it was run: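 Test compound at 0.05, 0.1, 0.2 and 0.4 mg/mL (200 µL) added to 1.8 mL ethanolic ABTS 7mM. Incubated 40 min at room temperature, absorbance read at 735 nm against ABTS solution. Percent inhibition computed from absorbances and used to derive IC50. Triplicate, mean ± SEM; ascorbic acid as reference.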

Row | Structure (SMILES) | IC50 [µg/mL]
8 | Cc1ccc(CN(C)CCCCN2C(=O)CCc3ccccc32)c(C)c1 | 26.24 (≈ 74.9 µM)

Tested on: not listed separately
Test: Cytotoxicity against human SH-SY5Y cells assessed as cell viability at 100 uM incubated for 48 hrs by MTT assay (reference value: 100 +/- 12.00%)
Assay type: cell-based
Settings: read-out: Activity
How it was run: as §1

Row | Structure (SMILES) | viability at 48 h, 100 µM [%]
9 | Cc1ccc(CN(C)CCCCN2C(=O)CCc3ccccc32)c(C)c1 | 78

Biological target: Sigma non-opioid intracellular receptor 1 (Cavia porcellus, UniProt Q60492)
Test: Displacement of [3H]-(+)-pentazocine from sigma1 receptor in guinea pig brain cortex membranes incubated for 120 mins by solid scintillation counting method
Assay type: cell membranes
Settings: not given
How it was run: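 Guinea pig brain cortex membranes (about 100 µg protein) with 2 nM [3H]-(+)-pentazocine in 50 mM TRIS pH 7.4 at 37 °C. Non-specific binding defined with 10 µM unlabeled (+)-pentazocine. Six concentrations, 10^-5 to 10^-10 M, in duplicate. 120 min with shaking, filtration, solid scintillator counting.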

Sequence of Sigma non-opioid intracellular receptor 1 (Q60492 whole entry): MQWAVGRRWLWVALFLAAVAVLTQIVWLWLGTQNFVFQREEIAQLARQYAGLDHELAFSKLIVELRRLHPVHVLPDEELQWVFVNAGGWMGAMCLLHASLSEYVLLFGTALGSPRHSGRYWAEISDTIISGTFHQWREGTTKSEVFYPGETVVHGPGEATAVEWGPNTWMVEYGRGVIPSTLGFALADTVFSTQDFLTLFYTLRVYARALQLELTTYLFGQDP

Row | Structure (SMILES) | Ki [µM]
10 | Cc1ccc(CN(C)CCCCN2C(=O)CCc3ccccc32)c(C)c1 | 0.06

Tested on: not listed separately
Test: Cytotoxicity against human HeLa cells assessed as cell viability at 100 uM incubated for 48 hrs by MTT assay relative to control
Assay type: cell-based
Settings: read-out: Activity
How it was run: as §1

Row | Structure (SMILES) | viability at 48 h, 100 µM [%]
11 | Cc1ccc(CN(C)CCCCN2C(=O)CCc3ccccc32)c(C)c1 | 47

Tested on: not listed separately
Test: Cytotoxicity against human Hep3B cells assessed as decrease in cell viability incubated for 48 hrs by MTT assay
Assay type: cell-based, Hep 3B2
Settings: read-out: LD50
How it was run: (§2)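 Cells kept in DMEM Glutamax with 10% FBS and antibiotic/antimycotic at 37 °C, 5% CO2. Seeded 24 h before dosing (SH-SY5Y at 2x10^3 cells/well). Compounds in DMSO serially diluted in medium, final DMSO 1.0%, exposure 48 h. MTT added for 4 h at 37 °C, read A595 minus A655. LD50 from linear regression of dose-log response curves; triplicates, three experiments, mean ± SEM.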

Row | Structure (SMILES) | CC50 at 48 h [µM]
12 | Cc1ccc(CN(C)CCCCN2C(=O)CCc3ccccc32)c(C)c1 | 60

Biological target: Glutamate NMDA receptor; GRIN1/GRIN2B (Homo sapiens, UniProt Q05586+Q13224)
Test: Displacement of [3H]ifenprodil from GluN1a/GluN2B (unknown origin) expressed in mouse L(tk-) cell membranes after 120 mins by solid scintillation counting method
Settings: not given
How it was run: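 Membranes (about 20 μg protein) from mouse L(tk-) cells stably carrying GluN1a/GluN2B, induced with 4 μM dexamethasone and 4 μM ketamine for 24 h. Incubated with 5 nM [3H]ifenprodil in 5 mM TRIS/1 mM EDTA pH 7.5 at 37 °C, 120 min. Non-specific binding defined with 10 μM ifenprodil.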

Sequence of Glutamate NMDA receptor; GRIN1/GRIN2B (Q13224 whole entry, other chains not shown): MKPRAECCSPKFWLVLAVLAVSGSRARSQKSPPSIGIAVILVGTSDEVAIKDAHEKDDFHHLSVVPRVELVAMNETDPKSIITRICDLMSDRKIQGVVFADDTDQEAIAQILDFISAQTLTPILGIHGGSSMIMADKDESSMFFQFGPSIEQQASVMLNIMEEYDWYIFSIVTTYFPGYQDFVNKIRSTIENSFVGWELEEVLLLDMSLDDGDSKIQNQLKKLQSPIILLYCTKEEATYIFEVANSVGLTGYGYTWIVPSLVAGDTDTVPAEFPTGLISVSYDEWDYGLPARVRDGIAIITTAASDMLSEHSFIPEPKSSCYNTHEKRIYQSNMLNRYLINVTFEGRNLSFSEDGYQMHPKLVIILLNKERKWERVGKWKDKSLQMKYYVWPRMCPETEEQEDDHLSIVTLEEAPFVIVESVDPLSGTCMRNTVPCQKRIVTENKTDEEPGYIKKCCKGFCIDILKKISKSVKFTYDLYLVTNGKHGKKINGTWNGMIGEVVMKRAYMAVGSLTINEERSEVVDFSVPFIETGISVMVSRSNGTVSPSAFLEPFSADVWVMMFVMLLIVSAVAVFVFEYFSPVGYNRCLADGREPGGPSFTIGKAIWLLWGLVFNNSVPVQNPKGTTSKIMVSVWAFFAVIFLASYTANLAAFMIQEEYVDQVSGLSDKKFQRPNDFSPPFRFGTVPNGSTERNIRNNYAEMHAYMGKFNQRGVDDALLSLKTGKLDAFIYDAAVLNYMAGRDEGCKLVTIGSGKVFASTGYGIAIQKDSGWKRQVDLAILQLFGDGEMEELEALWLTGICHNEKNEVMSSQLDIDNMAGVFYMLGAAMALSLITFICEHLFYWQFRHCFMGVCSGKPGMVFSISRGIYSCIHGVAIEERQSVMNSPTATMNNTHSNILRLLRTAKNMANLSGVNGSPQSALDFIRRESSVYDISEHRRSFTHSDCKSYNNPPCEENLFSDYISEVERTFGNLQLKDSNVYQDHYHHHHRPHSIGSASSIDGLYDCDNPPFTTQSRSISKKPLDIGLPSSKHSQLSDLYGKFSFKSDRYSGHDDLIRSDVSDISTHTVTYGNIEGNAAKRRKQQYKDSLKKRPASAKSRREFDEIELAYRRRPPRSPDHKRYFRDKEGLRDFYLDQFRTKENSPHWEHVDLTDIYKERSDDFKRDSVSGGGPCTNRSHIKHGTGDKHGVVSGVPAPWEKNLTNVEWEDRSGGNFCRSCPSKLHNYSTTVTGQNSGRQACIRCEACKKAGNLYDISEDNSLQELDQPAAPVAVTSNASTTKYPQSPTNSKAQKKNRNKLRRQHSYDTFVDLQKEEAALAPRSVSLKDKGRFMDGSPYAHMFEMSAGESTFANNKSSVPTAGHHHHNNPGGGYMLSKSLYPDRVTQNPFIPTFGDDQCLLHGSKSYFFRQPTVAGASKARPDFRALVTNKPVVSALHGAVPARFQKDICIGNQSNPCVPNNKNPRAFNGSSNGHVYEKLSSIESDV

Row | Structure (SMILES) | Ki [µM]
13 | Cc1ccc(CN(C)CCCCN2C(=O)CCc3ccccc32)c(C)c1 | 0.005

Tested on: not listed separately
Test: Cytotoxicity against human Hep3B cells assessed as cell viability at 100 uM incubated for 48 hrs by MTT assay relative to control
Assay type: cell-based, Hep 3B2
Settings: read-out: Activity
How it was run: as §1

Row | Structure (SMILES) | viability at 48 h, 100 µM [%]
14 | Cc1ccc(CN(C)CCCCN2C(=O)CCc3ccccc32)c(C)c1 | 223

Tested on: not listed separately
Test: Selectivity ratio of Ki for sigma1 receptor in guinea pig brain membranes to Ki for sigma2 receptor in rat liver membranes
Assay type: cell membranes
Settings: not given

Row | Structure (SMILES) | Ratio Ki
15 | Cc1ccc(CN(C)CCCCN2C(=O)CCc3ccccc32)c(C)c1 | 1.9

Tested on: not listed separately
Test: Cytotoxicity against human HeLa cells assessed as cell viability at 50 uM incubated for 48 hrs by MTT assay relative to control
Assay type: cell-based
Settings: read-out: Activity
How it was run: as §1

Row | Structure (SMILES) | viability at 48 h, 50 µM [%]
16 | Cc1ccc(CN(C)CCCCN2C(=O)CCc3ccccc32)c(C)c1 | 57

Biological target: T1, Sigma intracellular receptor 2 (Rattus norvegicus, UniProt Q5U3Y7)
T1 sequence (Q5U3Y7 whole entry): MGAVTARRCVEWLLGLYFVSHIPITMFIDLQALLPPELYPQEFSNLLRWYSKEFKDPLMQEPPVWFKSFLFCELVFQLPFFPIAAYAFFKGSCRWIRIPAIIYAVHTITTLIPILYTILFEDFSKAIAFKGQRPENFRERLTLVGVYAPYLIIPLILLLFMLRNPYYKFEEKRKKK
Test: Displacement of [3H]-di-o-tolylguanidine from sigma2 receptor in rat liver membranes in the presence of sigma1 receptor ligand (+)-pentazocine incubated for 120 mins by scintillation counting method
Assay type: cell membranes
Settings: not given
How it was run: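 Rat liver membranes (about 100 µg protein) with 3 nM [3H]di-o-tolylguanidine in 50 mM TRIS pH 8.0 containing 500 nM (+)-pentazocine, at rt. Non-specific binding defined with 10 µM unlabeled DTG. Concentrations 10^-5 to 10^-10 M, in duplicate. 120 min, filtration, scintillation counting. Three independent experiments, mean ± SEM.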

Row | Structure (SMILES) | Ki [µM]
17 | Cc1ccc(CN(C)CCCCN2C(=O)CCc3ccccc32)c(C)c1 | 0.032

Tested on: not listed separately
Test: Cytotoxicity against human Hep3B cells assessed as cell viability at 25 uM incubated for 48 hrs by MTT assay relative to control
Assay type: cell-based, Hep 3B2
Settings: read-out: Activity
How it was run: as §1

Row | Structure (SMILES) | viability at 48 h, 25 µM [%]
18 | Cc1ccc(CN(C)CCCCN2C(=O)CCc3ccccc32)c(C)c1 | 81

Tested on: not listed separately
Test: Selectivity ratio of Ki for sigma2 receptor in rat liver membranes to Ki for GluN1a/GluN2B (unknown origin) expressed in mouse L(tk-) cell membranes
Assay type: cell-based
Settings: not given

Row | Structure (SMILES) | Ratio Ki
19 | Cc1ccc(CN(C)CCCCN2C(=O)CCc3ccccc32)c(C)c1 | 6.4

Tested on: not listed separately
Test: Cytotoxicity against human SH-SY5Y cells assessed as decrease in cell viability incubated for 48 hrs by MTT assay
Assay type: cell-based
Settings: read-out: LD50
How it was run: as §2

Row | Structure (SMILES) | CC50 at 48 h [µM]
20 | Cc1ccc(CN(C)CCCCN2C(=O)CCc3ccccc32)c(C)c1 | 231

Tested on: not listed separately
Test: Cytotoxicity against human SH-SY5Y cells assessed as cell viability at 50 uM incubated for 48 hrs by MTT assay (reference value: 100 +/- 12.00%)
Assay type: cell-based
Settings: read-out: Activity
How it was run: as §1

Row | Structure (SMILES) | viability at 48 h, 50 µM [%]
21 | Cc1ccc(CN(C)CCCCN2C(=O)CCc3ccccc32)c(C)c1 | 90

Tested on: SH-SY5Y
Test: Neuroprotective activity against H2O2-induced toxicity in human SH-SY5Y cells assessed as cell viability at 25 uM pretreated for 48 hrs followed by H2O2 challenge and measured after 4 hrs by MTT assay (reference value: 18 +/- 2.64%)
Assay type: functional
Settings: read-out: Activity

Row | Structure (SMILES) | viability at 25 µM [%]
22 | Cc1ccc(CN(C)CCCCN2C(=O)CCc3ccccc32)c(C)c1 | 98

Tested on: not listed separately
Test: Cytotoxicity against human HeLa cells assessed as decrease in cell viability incubated for 48 hrs by MTT assay
Assay type: cell-based
Settings: read-out: LD50
How it was run: as §2

Row | Structure (SMILES) | CC50 at 48 h [µM]
23 | Cc1ccc(CN(C)CCCCN2C(=O)CCc3ccccc32)c(C)c1 | 76
